Test results published in ChEMBL document CHEMBL1149455, “Structure-activity relationship study of 1,4-dihydropyridine derivatives blocking N-type calcium channels” (Bioorg Med Chem Lett, 2006).

Columns and labels:
[1] = biological target: Voltage-dependent N-type calcium channel subunit alpha-1B (Homo sapiens, UniProt Q00975); assay: Inhibitory activity against N-type calcium channel by calcium influx into IMR32 cells; format: functional, cell-based, IMR-32
[2] = biological target: Voltage-gated L-type calcium channel (Rattus norvegicus, UniProt P22002+Q02485+P27732); assay: Inhibitory activity against L-type calcium channel in SD rat thoracic aorta by Magnus method; format: functional, tissue-based
How it was run: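 Aortic ring held at 2 g resting tension and equilibrated 1 h. It was then exposed to high-K⁺ solution and then Tyrode's solution, 45 min each, and returned to high-K⁺. After maximal contraction, compound was added cumulatively at 90-min intervals to 10⁻⁹, 10⁻⁸, 10⁻⁷ and 10⁻⁶ M. IC50 was derived from inhibition of the K⁺-induced contraction.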

[3] = system: Rattus norvegicus; assay: Analgesic effect in rat following foot-pad injection of formalin at 30 mg/kg, po; format: functional

Voltage-dependent N-type calcium channel subunit alpha-1B, sequence (Q00975 whole entry): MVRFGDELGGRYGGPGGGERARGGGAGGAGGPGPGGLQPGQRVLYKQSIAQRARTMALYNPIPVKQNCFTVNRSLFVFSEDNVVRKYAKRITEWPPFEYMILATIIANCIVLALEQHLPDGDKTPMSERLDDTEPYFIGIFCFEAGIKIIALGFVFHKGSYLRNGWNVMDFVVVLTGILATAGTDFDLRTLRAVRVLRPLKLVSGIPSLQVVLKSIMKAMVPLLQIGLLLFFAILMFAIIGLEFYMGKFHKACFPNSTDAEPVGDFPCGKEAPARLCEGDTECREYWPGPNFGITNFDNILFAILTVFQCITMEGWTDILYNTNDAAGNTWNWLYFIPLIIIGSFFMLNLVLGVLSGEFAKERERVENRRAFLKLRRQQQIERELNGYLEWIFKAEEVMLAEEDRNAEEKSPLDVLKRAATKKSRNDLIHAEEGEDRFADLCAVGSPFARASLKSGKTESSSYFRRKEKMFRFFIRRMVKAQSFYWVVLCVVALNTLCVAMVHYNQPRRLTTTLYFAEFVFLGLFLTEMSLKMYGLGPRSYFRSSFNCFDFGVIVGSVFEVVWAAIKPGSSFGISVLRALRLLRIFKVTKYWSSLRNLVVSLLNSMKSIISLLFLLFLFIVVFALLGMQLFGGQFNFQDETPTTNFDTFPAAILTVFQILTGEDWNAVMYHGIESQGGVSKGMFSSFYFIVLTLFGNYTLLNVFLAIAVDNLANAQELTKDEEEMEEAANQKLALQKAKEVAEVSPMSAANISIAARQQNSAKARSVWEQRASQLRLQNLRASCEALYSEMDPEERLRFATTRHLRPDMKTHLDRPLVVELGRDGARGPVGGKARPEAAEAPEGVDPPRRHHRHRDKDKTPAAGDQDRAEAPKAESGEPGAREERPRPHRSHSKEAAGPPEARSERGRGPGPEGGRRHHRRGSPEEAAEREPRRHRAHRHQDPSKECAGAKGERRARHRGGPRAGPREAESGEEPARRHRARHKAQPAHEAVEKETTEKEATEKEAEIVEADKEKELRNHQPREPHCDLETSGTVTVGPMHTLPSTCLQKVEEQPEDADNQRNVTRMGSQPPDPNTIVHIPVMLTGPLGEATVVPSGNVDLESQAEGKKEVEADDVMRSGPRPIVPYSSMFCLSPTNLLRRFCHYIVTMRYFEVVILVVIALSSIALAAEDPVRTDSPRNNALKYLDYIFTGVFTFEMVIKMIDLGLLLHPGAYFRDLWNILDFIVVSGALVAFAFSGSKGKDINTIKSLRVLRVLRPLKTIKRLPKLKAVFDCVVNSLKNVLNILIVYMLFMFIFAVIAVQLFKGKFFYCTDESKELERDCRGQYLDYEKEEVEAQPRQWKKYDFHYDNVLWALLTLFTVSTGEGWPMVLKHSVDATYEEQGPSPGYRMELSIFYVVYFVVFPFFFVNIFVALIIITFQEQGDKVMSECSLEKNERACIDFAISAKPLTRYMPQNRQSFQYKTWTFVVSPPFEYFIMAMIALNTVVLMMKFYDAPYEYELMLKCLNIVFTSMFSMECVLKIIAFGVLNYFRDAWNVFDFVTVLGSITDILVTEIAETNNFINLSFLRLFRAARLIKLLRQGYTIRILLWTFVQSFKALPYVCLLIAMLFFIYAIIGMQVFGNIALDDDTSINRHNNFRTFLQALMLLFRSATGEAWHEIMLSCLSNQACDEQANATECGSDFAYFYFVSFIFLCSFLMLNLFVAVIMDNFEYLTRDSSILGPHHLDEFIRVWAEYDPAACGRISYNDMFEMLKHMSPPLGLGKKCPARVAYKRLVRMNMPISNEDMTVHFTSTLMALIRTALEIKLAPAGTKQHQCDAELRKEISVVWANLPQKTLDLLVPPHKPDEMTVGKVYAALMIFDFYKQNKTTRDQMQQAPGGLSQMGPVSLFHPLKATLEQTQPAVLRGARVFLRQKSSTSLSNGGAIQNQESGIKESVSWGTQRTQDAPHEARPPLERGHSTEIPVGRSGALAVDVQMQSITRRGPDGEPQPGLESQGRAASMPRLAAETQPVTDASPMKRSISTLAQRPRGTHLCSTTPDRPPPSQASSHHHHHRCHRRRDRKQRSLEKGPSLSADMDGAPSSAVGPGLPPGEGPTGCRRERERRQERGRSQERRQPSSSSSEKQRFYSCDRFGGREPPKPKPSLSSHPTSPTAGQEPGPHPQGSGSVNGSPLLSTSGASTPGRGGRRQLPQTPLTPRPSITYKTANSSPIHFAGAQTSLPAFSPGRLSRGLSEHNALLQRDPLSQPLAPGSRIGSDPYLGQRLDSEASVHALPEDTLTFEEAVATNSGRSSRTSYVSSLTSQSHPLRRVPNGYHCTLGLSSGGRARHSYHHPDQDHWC

IC50 [1]	IC50 [2]	SMILES	inhibition in vivo at 30 mg/kg [3]
1.7 µM	0.013 µM	CC1=NC(C)=C(C(=O)O)C(c2cccc(I)c2)/C1=C(\O)OC/C=C/c1ccccc1 (stereo unspecified)	
4.6 µM	4.4 µM	COC(=O)c1cccc(C2C(C(=O)O)=C(C)N=C(C)/C2=C(/O)OC/C=C/c2ccccc2)c1 (stereo unspecified)	
1.1 µM	0.36 µM	CC1=NC(C)=C(C(=O)O)C(c2cccc(Cl)c2)/C1=C(\O)OCCC(c1ccccc1)c1ccccc1 (stereo unspecified)	
1.3 µM	0.02 µM	CC1=NC(C)=C(C(=O)O)C(c2cccc(F)c2)/C1=C(\O)OC/C=C/c1ccccc1 (stereo unspecified)	
37 µM	> 10 µM	CC1=NC(C)=C(C(=O)O)C(c2cccc(C(=O)O)c2)/C1=C(\O)OC/C=C/c1ccccc1 (stereo unspecified)	
0.68 µM	0.0028 µM	CC1=NC(C)=C(C(=O)O)C(c2cccc(Cl)c2)/C1=C(\O)OC/C(C)=C/c1ccccc1 (stereo unspecified)	
3.9 µM	0.014 µM	CC1=NC(C)=C(C(=O)O)C(c2cccc(Cl)c2)/C1=C(\O)OCc1ccc2ccccc2c1 (stereo unspecified)	
1.8 µM	0.076 µM	CC1=NC(C)=C(C(=O)O)C(c2cccc(C)c2)/C1=C(\O)OC/C=C/c1ccccc1 (stereo unspecified)	
6.2 µM	0.32 µM	CC1=NC(C)=C(C(=O)O)C(c2cccc(Cl)c2)/C1=C(\O)OC/C=C/c1ccncc1 (stereo unspecified)	
28 µM	0.05 µM	CC1=NC(C)=C(C(=O)O)C(c2cccc(Cl)c2)/C1=C(\O)OCC(=O)Nc1ccccc1 (stereo unspecified)	
0.89 µM	0.0068 µM	CC1=NC(C)=C(C(=O)O)C(c2cccc(Cl)c2)/C1=C(\O)OC/C=C/c1ccc(C)cc1 (stereo unspecified)	
0.79 µM	0.01 µM	CC1=NC(C)=C(C(=O)O)C(c2cccc(Br)c2)/C1=C(\O)OC/C=C/c1ccccc1 (stereo unspecified)	
3.9 µM	0.2 µM	CC1=NC(C)=C(C(=O)O)C(c2cccc(Cl)c2)/C1=C(\O)OCC=C(c1ccccc1)c1ccccc1 (stereo unspecified)	
10 µM	1.6 µM	CC1=NC(C)=C(C(=O)O)C(c2cccc(Cl)c2)/C1=C(\O)OCCC(c1ccccn1)c1ccccn1 (stereo unspecified)	
1 µM	0.02 µM	CC1=NC(C)=C(C(=O)O)C(c2cccc(Cl)c2)/C1=C(\O)OC/C=C/c1ccccc1 (stereo unspecified)	
1.5 µM	0.0058 µM	CC1=NC(C)=C(C(=O)O)C(c2cccc(Cl)c2)/C1=C(\O)OC/C=C/c1ccc(Cl)cc1 (stereo unspecified)	

More lines, now with the values behind:

SMILES	IC50 [1]	IC50 [2]	inhibition in vivo at 30 mg/kg [3]
CC1=C(C(=O)O)C(c2cccc(Cl)c2)C(C(=O)NC/C=C/c2ccccc2)=C(C)N1 (stereo unspecified)	4.5 µM	0.85 µM	
CC1=NC(C)=C(C(=O)O)C(c2cccc(Cl)c2)/C1=C(\O)OC/C=C/C1CCCCC1 (stereo unspecified)	0.83 µM	0.0037 µM	
CC1=NC(C)=C(C(=O)O)C(c2ccccc2)/C1=C(\O)OC/C=C/c1ccccc1 (stereo unspecified)	2 µM	0.009 µM	
CC1=NC(C)=C(C(=O)O)C(c2cccnc2)/C1=C(\O)OC/C=C/c1ccccc1 (stereo unspecified)	24 µM	0.19 µM	
CC1=NC(C)=C(C(=O)O)C(c2ccccc2[N+](=O)[O-])/C1=C(\O)OC/C=C/c1ccccc1 (stereo unspecified)	37 µM	0.031 µM	
CC1=C(C(=O)O)C(c2cccc(Cl)c2)C(C(=O)OCCC(c2ccccc2)c2ccccc2)=C(C(F)(F)F)N1 (stereo unspecified)	1.7 µM	1.8 µM	46%
CC1=NC(C)=C(C(=O)O)C(c2ccsc2)/C1=C(\O)OC/C=C/c1ccccc1 (stereo unspecified)	2.9 µM	0.044 µM	
CC1=NC(C)=C(C(=O)O)C(c2ccc([N+](=O)[O-])cc2)/C1=C(\O)OC/C=C/c1ccccc1 (stereo unspecified)	21 µM	1.6 µM	
CC1=NC(C)=C(C(=O)O)C(c2ccoc2)/C1=C(\O)OC/C=C/c1ccccc1 (stereo unspecified)	11 µM	0.13 µM	
CC1=C(C(=O)O)C(c2cccc([N+](=O)[O-])c2)C(C(=O)OC/C=C/c2ccccc2)=C(C)N1 (stereo unspecified)	3.5 µM	0.046 µM	
COCCOC(=O)C1=C(C)NC(C)=C(C(=O)OC/C=C/c2ccccc2)C1c1cccc([N+](=O)[O-])c1 (stereo unspecified) [CILNIDIPINE]	1.6 µM	0.0011 µM	46%
